Experiments:
Type in all cases: functional
[1] = system: NCI-H460; experiment: Anticancer activity against Homo sapiens (human) NCI-H460 cells by SRB assay
Summary of the method: (§1)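 Five-dose NCI 60-cell-line panel testing at tenfold dilutions from 10−4 to 10−8 M, with growth read by sulforhodamine B protein staining. For each cell line: GI50 is the molar concentration giving half growth inhibition; TGI is total growth inhibition (cytostatic); LC50 is the molar concentration killing 50% of the initial cells (cytotoxic).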

[2] = system: HCT-15; experiment: Anticancer activity against Homo sapiens (human) HCT15 cells assessed as cell growth at 10 uM by SRB assay; conditions: read-out: Activity
Summary of the method: (§2)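 NCI 60-cell human tumour panel (nine cancer types) screened at one concentration, 10−5 M. Cell growth estimated by sulforhodamine B protein staining and reported as percent growth of treated cells relative to untreated controls.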

[3] = system: HCC 2998; experiment: Anticancer activity against Homo sapiens (human) HCC2998 cells assessed as cell growth at 10 uM by SRB assay; conditions: read-out: Activity; summary of the method: as §2
[4] = system: A549; experiment: Anticancer activity against Homo sapiens (human) A549/ATCC cells by SRB assay
Summary of the method: (§3)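 NCI 60-line panel, five tenfold dilutions from 10−4 to 10−8 M, growth read by sulforhodamine B staining against untreated controls. From the dose–response per line: GI50 (molar concentration giving half growth inhibition), TGI (molar concentration giving total growth inhibition, cytostatic) and LC50 (molar concentration killing 50% of initial cells, cytotoxic).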

[5] = system: K562; experiment: Anticancer activity against Homo sapiens (human) K562 cells by SRB assay; summary of the method: as §3
[6] = system: SR; experiment: Anticancer activity against Homo sapiens (human) SR cells assessed as cell growth at 10 uM by SRB assay; conditions: read-out: Activity
Summary of the method: (§4)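 NCI 60-cell human tumour panel (leukemia, melanoma, lung, colon, CNS, breast, ovarian, prostate, renal lines) given a single 10−5 M dose. Growth is expressed as percent growth of treated cells relative to untreated controls, with cell growth/viability estimated by sulforhodamine B protein staining.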

[7] = system: K562; experiment: Anticancer activity against Homo sapiens (human) K562 cells assessed as cell growth at 10 uM by SRB assay; conditions: read-out: Activity; summary of the method: as §2
[8] = system: HL-60(TB); experiment: Anticancer activity against Homo sapiens (human) HL-60(TB) cells assessed as cell growth at 10 uM by SRB assay; conditions: read-out: Activity
Summary of the method: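 NCI 60-cell-line human tumour panel screen at a single 10−5 M concentration. Cell growth was estimated by sulforhodamine B protein staining. Results are given as percent growth of treated cells relative to untreated controls.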

[9] = system: ACHN; experiment: Anticancer activity against Homo sapiens (human) ACHN cells by SRB assay; summary of the method: as §3
[10] = system: OVCAR-5; experiment: Anticancer activity against Homo sapiens (human) OVCAR5 cells by SRB assay; conditions: read-out: pTGI (converted); summary of the method: as §1
[11] = system: IGROV-1; experiment: Anticancer activity against Homo sapiens (human) IGROV1 cells by SRB assay; summary of the method: as §3
[12] = system: UACC-62; experiment: Anticancer activity against Homo sapiens (human) UACC62 cells by SRB assay
Summary of the method: (§5)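 NCI five-dose follow-up on the 60-line human tumour panel at tenfold dilutions from 10−4 to 10−8 M, with growth read by sulforhodamine B protein assay against untreated controls. For each cell line, GI50 (half growth inhibition), TGI (total growth inhibition) and LC50 (50% death of initial cells) are calculated as molar concentrations.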

[13] = system: Malme-3M; experiment: Anticancer activity against Homo sapiens (human) MALME-3M cells by SRB assay; summary of the method: as §3
[14] = system: SNB-75; experiment: Anticancer activity against Homo sapiens (human) SNB75 cells by SRB assay; summary of the method: as §1
[15] = system: U-251; experiment: Anticancer activity against Homo sapiens (human) U251 cells by SRB assay; summary of the method: as §5
[16] = system: SNB-19; experiment: Anticancer activity against Homo sapiens (human) SNB19 cells by SRB assay; summary of the method: as §1
[17] = system: KM12; experiment: Anticancer activity against Homo sapiens (human) KM12 cells by SRB assay; summary of the method: as §3
[18] = system: SW-620; experiment: Anticancer activity against Homo sapiens (human) SW620 cells by SRB assay; summary of the method: as §5
[19] = system: HCT-15; experiment: Anticancer activity against Homo sapiens (human) HCT15 cells by SRB assay; summary of the method: as §3
[20] = system: HCC 2998; experiment: Anticancer activity against Homo sapiens (human) HCC2998 cells by SRB assay; summary of the method: as §3
[21] = system: NCI/ADR-RES; experiment: Anticancer activity against Homo sapiens (human) NCI/ADR-RES cells assessed as cell growth at 10 uM by SRB assay; conditions: read-out: Activity
Summary of the method: (§6)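 Single-dose screen in the NCI 60-human-tumour-cell-line panel (nine cancer types) at 10−5 M. Cell growth was estimated by sulforhodamine B protein staining and reported as percent growth of treated cells relative to untreated controls.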

[22] = system: OVCAR-5; experiment: Anticancer activity against Homo sapiens (human) OVCAR5 cells assessed as cell growth at 10 uM by SRB assay; conditions: read-out: Activity; summary of the method: as §6
[23] = system: OVCAR-3; experiment: Anticancer activity against Homo sapiens (human) OVCAR3 cells assessed as cell growth at 10 uM by SRB assay; conditions: read-out: Activity; summary of the method: as §6
[24] = system: UACC-62; experiment: Anticancer activity against Homo sapiens (human) UACC62 cells assessed as cell growth at 10 uM by SRB assay; conditions: read-out: Activity; summary of the method: as §4
[25] = system: UACC-257; experiment: Anticancer activity against Homo sapiens (human) UACC257 cells assessed as cell growth at 10 uM by SRB assay; conditions: read-out: Activity; summary of the method: as §4
[26] = system: SK-MEL-5; experiment: Anticancer activity against Homo sapiens (human) SK-MEL-5 cells assessed as cell growth at 10 uM by SRB assay; conditions: read-out: Activity; summary of the method: as §6
[27] = system: SF-268; experiment: Anticancer activity against Homo sapiens (human) SF268 cells assessed as cell growth at 10 uM by SRB assay; conditions: read-out: Activity; summary of the method: as §6
[28] = system: HCT-116; experiment: Anticancer activity against Homo sapiens (human) HCT116 cells by SRB assay; summary of the method: as §3
[29] = system: T47D; experiment: Anticancer activity against Homo sapiens (human) T47D cells by SRB assay; summary of the method: as §5
[30] = system: Hs-578T; experiment: Anticancer activity against Homo sapiens (human) Hs 578T cells by SRB assay; summary of the method: as §3
[31] = system: PC-3; experiment: Anticancer activity against Homo sapiens (human) PC3 cells by SRB assay; summary of the method: as §1
[32] = system: A498; experiment: Anticancer activity against Homo sapiens (human) A498 cells by SRB assay; summary of the method: as §3
[33] = system: T47D; experiment: Anticancer activity against Homo sapiens (human) T47D cells assessed as cell growth at 10 uM by SRB assay; conditions: read-out: Activity; summary of the method: as §4
[34] = system: MDA-MB-231; experiment: Anticancer activity against Homo sapiens (human) MDA-MB-231/ATCC cells assessed as cell growth at 10 uM by SRB assay; conditions: read-out: Activity; summary of the method: as §2
[35] = system: DU-145; experiment: Anticancer activity against Homo sapiens (human) DU145 cells assessed as cell growth at 10 uM by SRB assay; conditions: read-out: Activity; summary of the method: as §2
[36] = system: RXF 393; experiment: Anticancer activity against Homo sapiens (human) RXF393 cells assessed as cell growth at 10 uM by SRB assay; conditions: read-out: Activity; summary of the method: as §6
[37] = system: PC-3; experiment: Anticancer activity against Homo sapiens (human) PC3 cells assessed as cell growth at 10 uM by SRB assay; conditions: read-out: Activity; summary of the method: as §6
[38] = read-out: pLC50 (the source's name) (converted)

SMILES: O=c1sc2c(Cl)nc(-c3ccccc3)nc2n1-c1ccccc1
- GI50 [1]: 25.1 µM
- growth at 10 µM [2]: 28%
- growth at 10 µM [3]: 90%
- GI50 [4]: 43.7 µM
- GI50 [5]: 4.07 µM
- growth at 10 µM [6]: 8%
- growth at 10 µM [7]: 19%
- growth at 10 µM [8]: 38%
- GI50 [9]: 6.92 µM
- TGI [10]: 45.7 µM
- GI50 [11]: 1.78 µM
- LC50 [11]: 18.2 µM
- TGI ([11]; read-out: pTGI (converted)): 4.79 µM
- GI50 [12]: 20 µM
- GI50 [13]: 14.8 µM
- TGI ([13]; read-out: pTGI (converted)): 79.4 µM
- GI50 [14]: 1.86 µM
- CC50 [14, 38]: 56.2 µM
- TGI ([14]; read-out: pTGI (converted)): 13.8 µM
- GI50 [15]: 3.72 µM
- TGI ([15]; read-out: pTGI (converted)): 18.6 µM
- GI50 [16]: 41.7 µM
- GI50 [17]: 81.3 µM
- GI50 [18]: 2.75 µM
- TGI ([18]; read-out: pTGI (converted)): 9.12 µM
- GI50 [19]: 4.68 µM
- GI50 [20]: 81.3 µM
- growth at 10 µM [21]: 66%
- growth at 10 µM [22]: 90%
- growth at 10 µM [23]: -41%
- growth at 10 µM [24]: 62%
- growth at 10 µM [25]: 48%
- growth at 10 µM [26]: 60%
- growth at 10 µM [27]: 52%
- GI50 [28]: 2.09 µM
- CC50 [28, 38]: 9.55 µM
- TGI ([28]; read-out: pTGI (converted)): 4.47 µM
- GI50 [29]: 17 µM
- GI50 [30]: 3.31 µM
- TGI ([30]; read-out: pTGI (converted)): 18.6 µM
- GI50 [31]: 3.31 µM
- CC50 [31, 38]: 81.3 µM
- TGI ([31]; read-out: pTGI (converted)): 14.5 µM
- GI50 [32]: 3.47 µM
- growth at 10 µM [33]: 57%
- growth at 10 µM [34]: 37%
- growth at 10 µM [35]: 34%
- growth at 10 µM [36]: -4%
- growth at 10 µM [37]: 11%

Source: ChEMBL document CHEMBL3045605, “Synthesis and anticancer evaluation of novel 3,5-diaryl-thiazolo[4,5-d]pyrimidin-2-one derivatives” (2013)
